According to ChEMBL document CHEMBL3425481, “Design, synthesis and anticancer activity of matrine-1H-1,2,3-triazole-chalcone conjugates” (Bioorg Med Chem Lett, 2015):
pIC50: −log10 of the molar value. The source made the active and inactive calls. No cut-off for these calls is given here.

Tests used:
[1] = system: A549; experiment: Antiproliferative activity against human A549 cells assessed as inhibition of cell proliferation incubated for 48 hrs by CCK8 assay; type: functional, cell-based; conditions: A549, 48 h
Outline: (§1)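 Human A549 lung, Hela cervical, Bel-7402 hepatocellular and MCF-7 breast cancer cells, plus mouse embryo fibroblast NIH3T3, tested for anti-proliferative activity by CCK-8 assay. For the matrine combination tests, the chalcone and matrine were used at a 1:1 molar ratio; values given as IC50.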

[2] = system: HeLa; experiment: Antiproliferative activity against human HeLa cells assessed as inhibition of cell proliferation incubated for 48 hrs by CCK8 assay; type: functional, cell-based; outline: as §1
[3] = Antiproliferative activity against mouse NIH/3T3 cells assessed as inhibition of cell proliferation incubated for 48 hrs by CCK8 assay; type: cell-based; conditions: NIH3T3, 48 h; outline: as §1
[4] = system: MCF7; experiment: Antiproliferative activity against human MCF7 cells assessed as inhibition of cell proliferation incubated for 48 hrs by CCK8 assay; type: functional, cell-based; conditions: MCF7, 48 h; outline: as §1
[5] = Antiproliferative activity against human Bel7402 cells assessed as inhibition of cell proliferation incubated for 48 hrs by CCK8 assay; type: functional, cell-based; conditions: Bel-7402, 48 h; outline: as §1
[6] = system: A549; experiment: Antitumor activity against human A549 cells xenografted in Balb/ca-nu mouse assessed as tumor growth inhibition at 5 mg/kg, iv dosed every 3 days for total of 7 dosing rounds measured on day 18 after treatment; type: functional; conditions: read-out: TGI
Outline: (§2)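 A549 xenograft in mice, dosed by tail vein injection every 3 days; vehicle saline plus 0.2% Tween 80. n = 8 per treatment group, 6 in the vehicle group. Mean ± SE.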

[7] = system: A549; experiment: Antitumor activity against human A549 cells xenografted in Balb/ca-nu mouse assessed as tumor growth inhibition at 5 mg/kg, iv dosed every 3 days for total of 7 dosing rounds measured on day 16 after treatment; type: functional; conditions: read-out: TGI; outline: as §2
[8] = system: A549; experiment: Antitumor activity against human A549 cells xenografted in Balb/ca-nu mouse assessed as tumor growth inhibition at 5 mg/kg, iv dosed every 3 days for total of 7 dosing rounds measured on day 12 after treatment; type: functional; conditions: read-out: TGI; outline: as §2
[9] = system: A549; experiment: Antitumor activity against human A549 cells xenografted in Balb/ca-nu mouse assessed as tumor growth inhibition at 5 mg/kg, iv dosed every 3 days for total of 7 dosing rounds measured on day 10 after treatment; type: functional; conditions: read-out: TGI; outline: as §2
[10] = system: A549; experiment: Antitumor activity against human A549 cells xenografted in Balb/ca-nu mouse assessed as tumor growth inhibition at 5 mg/kg, iv dosed every 3 days for total of 7 dosing rounds measured on day 20 after treatment; type: functional; conditions: read-out: TGI; outline: as §2
[11] = system: A549; experiment: Antitumor activity against human A549 cells xenografted in Balb/ca-nu mouse assessed as tumor growth inhibition at 10 mg/kg, iv dosed every 3 days for total of 7 dosing rounds measured on day 8 after treatment; type: functional, organism-based; set-up: dose 10 mg/kg; outline: as §2
[12] = system: A549; experiment: Antitumor activity against human A549 cells xenografted in Balb/ca-nu mouse assessed as tumor growth inhibition at 5 mg/kg, iv dosed every 3 days for total of 7 dosing rounds measured on day 14 after treatment; type: functional; conditions: read-out: TGI; outline: as §2

Structure (SMILES)	pIC50 [1]	pIC50 [2]	pIC50 [3]	pIC50 [4]	pIC50 [5]	inhibition in vivo at 5 mg/kg [6] [%]	inhibition in vivo at 5 mg/kg [7] [%]	inhibition in vivo at 5 mg/kg [8] [%]	inhibition in vivo at 5 mg/kg [9] [%]	inhibition in vivo at 5 mg/kg [10] [%]	TGI [11]	inhibition in vivo at 5 mg/kg [12] [%]
O=C(/C=C/c1ccccc1)c1ccc(OCc2cn([C@H]3CC(=O)N4C[C@@H]5CCCN6CCC[C@@H]([C@H]56)[C@H]4C3)nn2)cc1O	4.77	4.76	< 4.00	4.92	4.76	–	–	–	–	–	–	–
C#CCOc1ccc(C(=O)/C=C/c2ccc(Cl)c(Cl)c2)c(O)c1	< 4.30	< 4.30	4.02	< 4.30	–	–	–	–	–	–	–	–
CC(C)(C)c1ccc(/C=C/C(=O)c2ccc(OCc3cn([C@H]4CC(=O)N5C[C@@H]6CCCN7CCC[C@@H]([C@H]67)[C@H]5C4)nn3)cc2O)cc1	4.44	4.44	4.69	–	–	–	–	–	–	–	–	–
O=c1[nH]cc(F)c(=O)[nH]1 [FLUOROURACIL]	4.39	5.05	4.65	5.02	4.70	–	–	–	–	–	–	–
O=C(/C=C/c1ccc(F)cc1)c1ccc(OCc2cn([C@H]3CC(=O)N4C[C@@H]5CCCN6CCC[C@@H]([C@H]56)[C@H]4C3)nn2)cc1	4.73	4.73	4.40	4.57	4.65	–	–	–	–	–	–	–
C#CCOc1ccc(C(=O)/C=C/c2ccc(Cl)c(Cl)c2)cc1	< 4.30	< 4.30	4.21	< 4.30	–	–	–	–	–	–	–	–
COc1cc(/C=C/C(=O)c2ccc(OCc3cn([C@H]4CC(=O)N5C[C@@H]6CCCN7CCC[C@@H]([C@H]67)[C@H]5C4)nn3)cc2O)cc(OC)c1OC	< 4.30	< 4.30	4.82	–	–	–	–	–	–	–	–	–
CC(=O)c1ccc(OCc2cn([C@H]3CC(=O)N4C[C@@H]5CCCN6CCC[C@@H]([C@H]56)[C@H]4C3)nn2)cc1	< 4.30	< 4.30	4.37	< 4.30	< 4.30	–	–	–	–	–	–	–
O=C(/C=C/c1ccc(Cl)c(Cl)c1)c1ccc(OCc2cn([C@H]3CC(=O)N4C[C@@H]5CCCN6CCC[C@@H]([C@H]56)[C@H]4C3)nn2)cc1O	5.09	5.18	4.32	5.15	4.91	–	–	–	–	–	–	–
COc1ccc(/C=C/C(=O)c2ccc(OCc3cn([C@H]4CC(=O)N5C[C@@H]6CCCN7CCC[C@@H]([C@H]67)[C@H]5C4)nn3)cc2O)cc1	< 4.30	< 4.30	4.53	< 4.30	< 4.30	–	–	–	–	–	–	–
O=C(/C=C/c1ccc(Cl)cc1)c1ccc(OCc2cn([C@H]3CC(=O)N4C[C@@H]5CCCN6CCC[C@@H]([C@H]56)[C@H]4C3)nn2)cc1	4.72	4.71	4.50	4.84	4.67	–	–	–	–	–	–	–
O=C(/C=C/c1cccc(Cl)c1)c1ccc(OCc2cn([C@H]3CC(=O)N4C[C@@H]5CCCN6CCC[C@@H]([C@H]56)[C@H]4C3)nn2)cc1	4.93	4.82	4.42	4.99	4.86	–	–	–	–	–	–	–
C#CCOc1ccc(C(=O)/C=C/c2ccccc2)cc1	< 4.30	< 4.30	4.14	< 4.30	–	–	–	–	–	–	–	–
O=C(/C=C/c1ccc(OC(F)F)cc1)c1ccc(OCc2cn([C@H]3CC(=O)N4C[C@@H]5CCCN6CCC[C@@H]([C@H]56)[C@H]4C3)nn2)cc1	< 4.30	< 4.30	4.56	–	–	–	–	–	–	–	–	–
O=C(/C=C/c1ccc(Br)cc1)c1ccc(OCc2cn([C@H]3CC(=O)N4C[C@@H]5CCCN6CCC[C@@H]([C@H]56)[C@H]4C3)nn2)cc1	4.61	4.77	4.51	4.64	4.64	–	–	–	–	–	–	–
CC(=O)O[C@H]1C(=O)[C@@]2(C)[C@H]([C@H](OC(=O)c3ccccc3)[C@]3(O)C[C@H](OC(=O)[C@H](O)[C@@H](NC(=O)c4ccccc4)c4ccccc4)C(C)=C1C3(C)C)[C@]1(OC(C)=O)CO[C@@H]1C[C@@H]2O [PACLITAXEL]	5.55	6.42	4.70	–	–	88.9	85.4	70.4	58.3	89.1	Active	79.5
CC(=O)c1ccc(OCc2cn([C@H]3CC(=O)N4C[C@@H]5CCCN6CCC[C@@H]([C@H]56)[C@H]4C3)nn2)cc1O	< 4.30	< 4.30	4.21	< 4.30	< 4.30	–	–	–	–	–	–	–
O=C(/C=C/c1ccccc1)c1ccc(OCc2cn([C@H]3CC(=O)N4C[C@@H]5CCCN6CCC[C@@H]([C@H]56)[C@H]4C3)nn2)cc1	4.49	4.60	4.71	4.76	4.68	–	–	–	–	–	–	–
COc1ccc(/C=C/C(=O)c2ccc(OCc3cn([C@H]4CC(=O)N5C[C@@H]6CCCN7CCC[C@@H]([C@H]67)[C@H]5C4)nn3)cc2)cc1	< 4.30	< 4.30	4.64	–	–	–	–	–	–	–	–	–
O=C(/C=C/c1ccccc1Cl)c1ccc(OCc2cn([C@H]3CC(=O)N4C[C@@H]5CCCN6CCC[C@@H]([C@H]56)[C@H]4C3)nn2)cc1	4.85	4.87	4.06	4.62	4.66	–	–	–	–	–	–	–
O=C(/C=C/c1ccc(F)cc1)c1ccc(OCc2cn([C@H]3CC(=O)N4C[C@@H]5CCCN6CCC[C@@H]([C@H]56)[C@H]4C3)nn2)cc1O	4.74	4.70	4.44	5.24	5.04	–	–	–	–	–	–	–
C#CCOc1ccc(C(=O)/C=C/c2cccc(Cl)c2)c(O)c1	< 4.30	< 4.30	4.10	< 4.30	–	–	–	–	–	–	–	–
COc1ccc(/C=C/C(=O)c2ccc(OCc3cn([C@H]4CC(=O)N5C[C@@H]6CCCN7CCC[C@@H]([C@H]67)[C@H]5C4)nn3)cc2)cc1OC	< 4.30	< 4.30	4.39	–	–	–	–	–	–	–	–	–
O=C(/C=C/c1cccc(C(F)(F)F)c1)c1ccc(OCc2cn([C@H]3CC(=O)N4C[C@@H]5CCCN6CCC[C@@H]([C@H]56)[C@H]4C3)nn2)cc1O	5.09	4.90	4.46	5.05	4.92	–	–	–	–	–	–	–
O=C(/C=C/c1ccc(Cl)cc1)c1ccc(OCc2cn([C@H]3CC(=O)N4C[C@@H]5CCCN6CCC[C@@H]([C@H]56)[C@H]4C3)nn2)cc1O	4.81	4.97	4.12	4.90	4.83	–	–	–	–	–	–	–
Cc1ccc(/C=C/C(=O)c2ccc(OCc3cn([C@H]4CC(=O)N5C[C@@H]6CCCN7CCC[C@@H]([C@H]67)[C@H]5C4)nn3)cc2)cc1	4.49	4.70	4.83	4.57	4.45	–	–	–	–	–	–	–
COc1ccc(/C=C/C(=O)c2ccc(OCc3cn([C@H]4CC(=O)N5C[C@@H]6CCCN7CCC[C@@H]([C@H]67)[C@H]5C4)nn3)cc2O)cc1OC	< 4.30	< 4.30	4.87	–	–	–	–	–	–	–	–	–
O=C(/C=C/c1ccc(Cl)c(Cl)c1)c1ccc(OCc2cn([C@H]3CC(=O)N4C[C@@H]5CCCN6CCC[C@@H]([C@H]56)[C@H]4C3)nn2)cc1	5.06	4.94	4.71	4.88	4.92	–	–	–	–	–	–	–
Cc1ccc(/C=C/C(=O)c2ccc(OCc3cn([C@H]4CC(=O)N5C[C@@H]6CCCN7CCC[C@@H]([C@H]67)[C@H]5C4)nn3)cc2O)cc1	< 4.30	< 4.30	4.68	–	–	–	–	–	–	–	–	–
O=C(/C=C/c1ccc([N+](=O)[O-])cc1)c1ccc(OCc2cn([C@H]3CC(=O)N4C[C@@H]5CCCN6CCC[C@@H]([C@H]56)[C@H]4C3)nn2)cc1	4.84	5.22	4.45	4.94	4.79	–	–	–	–	–	–	–
